Reference: ChEMBL document CHEMBL3044844, “Synthesis and antimicrobial evaluation of some novel 1,2,4-triazole and 1,3,4-thiadiazole derivatives” (2013)
In brackets after ≈: the same amount, converted by molar mass.

What was measured:
Format in all cases: functional
Micrococcus luteus = experiment: Antibacterial activity against Micrococcus luteus ATCC 10240 assessed as growth inhibition after 18 hr by CLSI broth microdilution method; conditions: ATCC 10240, 18 h
Method in brief: (§1)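 Inoculum: 0.5 McFarland suspension (150 × 10^6 CFU/mL) in sterile 0.85 % NaCl, 2 μL into 198 μL Mueller–Hinton broth. Compound stocks in DMSO; twofold dilutions, final 0.24–1,000 μg/mL. Incubated 35 °C, 18 h; OD600 read. MIC taken as lowest concentration with no visible growth. Controls: compound-free broth with DMSO, and bacteria-free compound blanks.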

Bacillus spizizenii = experiment: Antibacterial activity against Bacillus subtilis subsp. spizizenii ATCC 6633 assessed as growth inhibition after 18 hr by CLSI broth microdilution method; conditions: ATCC 6633, 18 h; method in brief: as §1
[1] = test system: Staphylococcus epidermidis; experiment: Antibacterial activity against Staphylococcus epidermidis ATCC 12228 assessed as growth inhibition after 18 hr by CLSI broth microdilution method; conditions: ATCC 12228, 18 h; method in brief: as §1
Staphylococcus aureus [2] = experiment: Antibacterial activity against Staphylococcus aureus ATCC 6538 assessed as growth inhibition after 18 hr by CLSI broth microdilution method; conditions: ATCC 6538, 18 h; method in brief: as §1
Staphylococcus aureus [3] = experiment: Antibacterial activity against Staphylococcus aureus ATCC 25923 assessed as growth inhibition after 18 hr by CLSI broth microdilution method; conditions: ATCC 25923, 18 h; method in brief: as §1
Bacillus cereus = experiment: Antibacterial activity against Bacillus cereus ATCC 10876 assessed as growth inhibition after 18 hr by CLSI broth microdilution method; conditions: ATCC 10876, 18 h; method in brief: as §1

With COc1ccc(-n2c(S)nnc2CSc2nnc(-c3ccccc3)n2-c2ccccc2)cc1 the MIC (Micrococcus luteus) was > 1000 µg/mL, the MIC (Bacillus spizizenii) was > 1000 µg/mL and the MIC [1] was > 1000 µg/mL. For the same compound, the MIC (Staphylococcus aureus [2]) was > 1000 µg/mL, the MIC (Staphylococcus aureus [3]) was 1000 µg/mL (≈ 2120 µM) and the MIC (Bacillus cereus) was 500 µg/mL (≈ 1060 µM).
For Sc1nnc(CSc2nnc(-c3ccccc3)n2-c2ccccc2)n1-c1ccccc1, the MIC (Micrococcus luteus) was > 1000 µg/mL, the MIC (Bacillus spizizenii) was > 1000 µg/mL and the MIC [1] was > 1000 µg/mL. The MIC (Staphylococcus aureus [2]) was > 1000 µg/mL, the MIC (Staphylococcus aureus [3]) was 1000 µg/mL (≈ 2260 µM) and the MIC (Bacillus cereus) was 500 µg/mL (≈ 1130 µM).
For O=C(CSc1nnc(-c2ccccc2)n1-c1ccccc1)NNC(=S)NC1CCCCC1, the MIC (Micrococcus luteus) was 1000 µg/mL (≈ 2140 µM), the MIC (Bacillus spizizenii) was 1000 µg/mL (≈ 2140 µM) and the MIC [1] was > 1000 µg/mL. The MIC (Staphylococcus aureus [2]) was > 1000 µg/mL, the MIC (Staphylococcus aureus [3]) was > 1000 µg/mL and the MIC (Bacillus cereus) was 1000 µg/mL (≈ 2140 µM).
Work on COc1ccc(CNC(=S)NNC(=O)CSc2nnc(-c3ccccc3)n2-c2ccccc2)cc1 yielded an MIC (Micrococcus luteus) of 1000 µg/mL (≈ 1980 µM), an MIC (Bacillus spizizenii) of 500 µg/mL (≈ 991 µM) and an MIC [1] of 500 µg/mL (≈ 991 µM). The MIC (Staphylococcus aureus [2]) was 1000 µg/mL (≈ 1980 µM), the MIC (Staphylococcus aureus [3]) was 500 µg/mL (≈ 991 µM) and the MIC (Bacillus cereus) was 1000 µg/mL (≈ 1980 µM).
For CCOC(=O)NC(=S)NNC(=O)CSc1nnc(-c2ccccc2)n1-c1ccccc1, the MIC (Micrococcus luteus) was 1000 µg/mL (≈ 2190 µM), the MIC (Bacillus spizizenii) was 500 µg/mL (≈ 1100 µM) and the MIC [1] was 1000 µg/mL (≈ 2190 µM). The MIC (Staphylococcus aureus [2]) was > 1000 µg/mL, the MIC (Staphylococcus aureus [3]) was > 1000 µg/mL and the MIC (Bacillus cereus) was 500 µg/mL (≈ 1100 µM).
For O=C(CSc1nnc(-c2ccccc2)n1-c1ccccc1)NNC(=S)NC(=O)c1ccccc1, the MIC (Micrococcus luteus) was 125 µg/mL (≈ 256 µM), the MIC (Bacillus spizizenii) was 250 µg/mL (≈ 512 µM) and the MIC [1] was 125 µg/mL (≈ 256 µM). The MIC (Staphylococcus aureus [2]) was 250 µg/mL (≈ 512 µM), the MIC (Staphylococcus aureus [3]) was 31.2 µg/mL (≈ 64 µM) and the MIC (Bacillus cereus) was 125 µg/mL (≈ 256 µM).
C=CCn1c(CSc2nnc(-c3ccccc3)n2-c2ccccc2)n[nH]c1=S gave an MIC (Micrococcus luteus) of 1000 µg/mL (≈ 2460 µM), an MIC (Bacillus spizizenii) of 1000 µg/mL (≈ 2460 µM) and an MIC [1] of 1000 µg/mL (≈ 2460 µM). It also gave an MIC (Staphylococcus aureus [2]) of 1000 µg/mL (≈ 2460 µM), an MIC (Staphylococcus aureus [3]) of 1000 µg/mL (≈ 2460 µM) and an MIC (Bacillus cereus) of 1000 µg/mL (≈ 2460 µM).
Compound S=c1[nH]nc(CSc2nnc(-c3ccccc3)n2-c2ccccc2)n1C1CCCCC1 has an MIC (Micrococcus luteus) of 250 µg/mL (≈ 557 µM), an MIC (Bacillus spizizenii) of 500 µg/mL (≈ 1110 µM) and an MIC [1] of 500 µg/mL (≈ 1110 µM). For the same compound, the MIC (Staphylococcus aureus [2]) was 250 µg/mL (≈ 557 µM), the MIC (Staphylococcus aureus [3]) was 500 µg/mL (≈ 1110 µM) and the MIC (Bacillus cereus) was 1000 µg/mL (≈ 2230 µM).
S=c1[nH]nc(CSc2nnc(-c3ccccc3)n2-c2ccccc2)n1Cc1ccccc1 was tested, and the MIC (Micrococcus luteus) was 1000 µg/mL (≈ 2190 µM), the MIC (Bacillus spizizenii) was > 1000 µg/mL and the MIC [1] was 1000 µg/mL (≈ 2190 µM). For the same compound, the MIC (Staphylococcus aureus [2]) was 1000 µg/mL (≈ 2190 µM), the MIC (Staphylococcus aureus [3]) was 1000 µg/mL (≈ 2190 µM) and the MIC (Bacillus cereus) was > 1000 µg/mL.
For COc1ccc(Cn2c(CSc3nnc(-c4ccccc4)n3-c3ccccc3)n[nH]c2=S)cc1, the MIC (Micrococcus luteus) was > 1000 µg/mL, the MIC (Bacillus spizizenii) was > 1000 µg/mL and the MIC [1] was > 1000 µg/mL. For the same compound, the MIC (Staphylococcus aureus [2]) was 1000 µg/mL (≈ 2050 µM), the MIC (Staphylococcus aureus [3]) was > 1000 µg/mL and the MIC (Bacillus cereus) was > 1000 µg/mL.
With c1ccc(CNc2nnc(CSc3nnc(-c4ccccc4)n3-c3ccccc3)s2)cc1 the MIC (Micrococcus luteus) was 125 µg/mL (≈ 274 µM), the MIC (Bacillus spizizenii) was 15.6 µg/mL (≈ 34.2 µM) and the MIC [1] was 500 µg/mL (≈ 1100 µM). For the same compound, the MIC (Staphylococcus aureus [3]) was 250 µg/mL (≈ 548 µM).
For CO/N=C(\C(=O)N[C@@H]1C(=O)N2C(C(=O)O)=C(COC(N)=O)CS[C@H]12)c1ccco1 [CEFUROXIME], the MIC (Micrococcus luteus) was 0.49 µg/mL (≈ 1.15 µM), the MIC (Bacillus spizizenii) was 0.49 µg/mL (≈ 1.15 µM) and the MIC [1] was 0.24 µg/mL (≈ 0.566 µM). The MIC (Staphylococcus aureus [2]) was 1.95 µg/mL (≈ 4.59 µM), the MIC (Staphylococcus aureus [3]) was 0.49 µg/mL (≈ 1.15 µM) and the MIC (Bacillus cereus) was 62.5 µg/mL (≈ 147 µM).
